Reference: ChEMBL document CHEMBL5653624 (Biochem Pharmacol, 2016)
The source made the active and inactive calls. The rule behind the calls is not given here.

Legend:
RAW264.7 [1] = assay: Effect on HDAC3-NFkappaB p65 protein-protein interaction in LPS/IFNgamma-stimulated mouse RAW264.7 cells at 1 uM preincubated for 20 hrs followed by LPS/IFNgamma stimulation and measured after 1 hr by immunoprecipitation analysis; assay type: cell-based
In short: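 RAW 264.7 cells treated for 20 h, then LPS/IFNγ-stimulated. Lysates rotated 4 h at 4 °C and cleared. NF-κB p65 immunoprecipitated with mouse monoclonal antibody overnight at 4 °C, then Protein A/G agarose for 6 h at 4 °C, followed by washes. Immunoblot for HDAC 3, densitometry normalized to NF-κB p65. Mean ± SD of 3 experiments.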

Lung [2] = assay: Antiinflammatory activity in C57bl/6 mouse precision-cut lung slices assessed as upregulation of LPS/IFNgamma-induced IL-1beta gene expression at 1 to 10 uM preincubated for 20 hrs followed by LPS/IFNgamma stimulation and measured after 4 hrs by RT-qPCR analysis relative to control; assay type: functional; settings: dose 1-10 µM; time 24 hrs
In short: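 PCLS, 250 μm thick, cut from agarose-filled lungs of male C57bl/6 mice (24–28 g, 8–10 weeks). Three slices per well at 37 °C, 5% CO2. Slices received RGFP966 at 1 and 10 μM final for 20 h, with 10 ng/ml LPS and 10 ng/ml IFNγ stimulation. RNA isolated; RT-qPCR fold change versus LPS/IFNγ control by 2−ΔΔCt. Mean ± SD, n = 3–5.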

[3] = target: T1, Histone deacetylase 3 (Mus musculus) (UniProt O88895); assay: Inhibition of HDAC3 in mouse RAW264.7 cells assessed as effect on histone H3 acetylation measured after 20 hrs by Western blot analysis; assay type: cell-based
T1 sequence (whole entry): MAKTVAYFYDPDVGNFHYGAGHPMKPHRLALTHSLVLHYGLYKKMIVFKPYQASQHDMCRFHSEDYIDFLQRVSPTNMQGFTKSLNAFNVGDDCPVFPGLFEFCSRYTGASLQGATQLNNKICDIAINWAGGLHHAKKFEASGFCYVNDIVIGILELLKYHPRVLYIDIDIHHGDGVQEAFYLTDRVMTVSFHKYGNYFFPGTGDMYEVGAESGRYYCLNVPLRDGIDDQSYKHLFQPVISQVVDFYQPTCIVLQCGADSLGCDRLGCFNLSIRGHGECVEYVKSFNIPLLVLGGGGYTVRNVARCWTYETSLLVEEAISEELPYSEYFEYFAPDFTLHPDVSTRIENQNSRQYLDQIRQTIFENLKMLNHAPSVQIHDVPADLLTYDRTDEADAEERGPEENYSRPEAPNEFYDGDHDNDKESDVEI
In short: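 Histones extracted from RAW 264.7 cells after 20 h inhibitor treatment, protein quantified by micro BCA (BSA standard), and H3 and H4 acetylation assessed by Western blot versus vehicle-treated cells.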

HASMC [4] = assay: Antiinflammatory activity in HASMC cells assessed as effect on LPS/IFNgamma-induced IL-6 gene expression at 2 uM […] and measured after 4 hrs by RT-qPCR analysis; assay type: functional, cell-based; settings: Homo sapiens
In short: (§1)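 HBE cells (passage 73–103) or immortalized hASM cells (2–3 donors, passage 27–35), serum-starved. Then 2 μM RGFP966 for 20 h, with LPS/IFNγ for the last 4 h. Total RNA isolated; RT-qPCR by 2−ΔΔCt, fold change versus LPS/IFNγ control. Mean ± SD of 3–5 independent experiments.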

HBE [5] = assay: Antiinflammatory activity in HBE cells assessed as effect on LPS/IFNgamma-induced iNOS gene expression at 2 uM […] by RT-qPCR analysis; assay type: functional, cell-based; settings: Homo sapiens; in short: as §1
Lung [6] = assay: Antiinflammatory activity in C57bl/6 mouse precision-cut lung slices assessed as effect on LPS/IFNgamma-induced HDAC3 gene expression at 1 to 10 uM preincubated for 20 hrs followed by LPS/IFNgamma stimulation and measured after 4 hrs by RT-qPCR analysis; assay type: functional, tissue-based; settings: dose 1-10 µM, time 24.0 hrs
HBE [7] = assay: Antiinflammatory activity in HBE cells assessed as effect on LPS/IFNgamma-induced IL-1beta gene expression at 2 uM […] by RT-qPCR analysis; assay type: functional, cell-based; settings: Homo sapiens; in short: as §1
HASMC [8] = assay: Antiinflammatory activity in HASMC cells assessed as effect on LPS/IFNgamma-induced IL-1beta gene expression at 2 uM […] by RT-qPCR analysis; assay type: functional, cell-based; settings: Homo sapiens; in short: as §1
[9] = target: T1, Histone deacetylase 3 (Mus musculus); assay: Inhibition of HDAC3 in mouse RAW-Blue cells assessed as reduction in LPS/IFNgamma-induced NF-kappaB p65 transcriptional activity preincubated for 16 hrs followed by LPS/IFNgamma stimulation and measured after 4 hrs by SEAP reporter gene assay; assay type: cell-based; settings: time 20.0 hrs
In short: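 RAW-Blue cells (RAW 264.7-derived, stably expressing an NF-κB/AP-1-inducible secreted embryonic alkaline phosphatase) exposed to inhibitor for 20 h total, with 10 ng/ml LPS plus 10 ng/ml IFNγ added for the final 4 h. Supernatant mixed with QUANTI-Blue medium, 37 °C 1–2 h in the dark, absorbance 630 nm; reported as % of control.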

[10] = target: Histone deacetylase 1 (Mus musculus) (UniProt O09106); assay: Effect on HDAC1 nuclear localization in LPS/IFNgamma-stimulated mouse RAW264.7 cells preincubated for 20 hrs followed by LPS/IFNgamma stimulation and measured after 1 hr by Western blot analysis; assay type: cell-based
In short: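 RAW 264.7 cells treated for 20 h, then 1 h LPS/IFNγ, and fractionated into nuclear and cytosolic parts. Fractions immunoblotted, with PARP-1 and β-actin as internal controls. Densitometry with vehicle control set at 100%. Mean ± SD of 3–4 independent experiments.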

[11] = Toxicity in C57bl/6 mouse precision-cut lung slices assessed as effect on tissue viability up to 10 uM measured after 20 hrs by LDH release assay; assay type: tissue-based
In short: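 PCLS (250 μm) from male C57bl/6 mice, agarose-filled lungs, washed four times, 3 slices/well at 37 °C 5% CO2; inhibitor at 1 and 10 μM for 20 h. LDH in medium measured on automatic analyzer, expressed relative to maximal release from 3 slices lysed with 1% Triton X-100 (30 min, 37 °C).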

RAW264.7 [12] = assay: Antiinflammatory activity in LPS/IFNgamma-stimulated mouse RAW264.7 cells assessed as effect on NF-kappaB p65 mRNA expression preincubated for 20 hrs followed by LPS/IFNgamma stimulation and measured after 4 hrs by RT-qPCR analysis; assay type: functional, cell-based; settings: time 24.0 hrs
RAW264.7 [13] = assay: Antiinflammatory activity in LPS/IFNgamma-stimulated mouse RAW264.7 cells assessed as reduction in HDAC1 expression preincubated for 20 hrs followed by LPS/IFNgamma stimulation and measured after 4 hrs by Western blot analysis; assay type: functional, cell-based; settings: time 24.0 hrs
In short: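 RAW 264.7 cells were LPS/IFNγ-stimulated after inhibitor exposure, then lysed in Hepes/Triton buffer containing DTT, butyrate and protease inhibitors, freeze-thawed and cleared. Immunoblot with milk blocking and overnight primary antibody at 4 °C. Densitometry normalized to β-actin, LPS/IFNγ control set at 100%. Mean ± SD of 4 independent experiments.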

Chain of Histone deacetylase 1 (Mus musculus) (O09106 whole entry): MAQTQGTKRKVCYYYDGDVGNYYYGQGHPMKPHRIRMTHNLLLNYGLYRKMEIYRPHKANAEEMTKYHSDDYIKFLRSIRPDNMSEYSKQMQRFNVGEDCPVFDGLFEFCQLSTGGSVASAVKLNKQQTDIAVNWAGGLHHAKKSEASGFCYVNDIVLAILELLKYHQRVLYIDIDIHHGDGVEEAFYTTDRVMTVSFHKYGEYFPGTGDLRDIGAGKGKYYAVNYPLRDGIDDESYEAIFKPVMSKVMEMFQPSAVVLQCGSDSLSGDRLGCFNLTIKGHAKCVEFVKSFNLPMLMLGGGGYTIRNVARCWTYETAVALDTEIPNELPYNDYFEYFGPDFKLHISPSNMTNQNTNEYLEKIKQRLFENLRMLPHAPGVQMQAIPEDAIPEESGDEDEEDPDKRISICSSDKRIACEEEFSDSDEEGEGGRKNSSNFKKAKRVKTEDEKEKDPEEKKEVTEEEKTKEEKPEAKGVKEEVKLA

inhibition [3]: inactive
inhibition [9]: Active
Activity [10]: inactive
Compound: Nc1cc(F)ccc1NC(=O)/C=C/c1cnn(C/C=C/c2ccccc2)c1
Activity (RAW264.7 [1]): inactive
fold change (FC) (Lung [2]): >2
Activity (HASMC [4]): inactive
Activity (HBE [5]): inactive
Activity (Lung [6]): inactive
Activity (HBE [7]): inactive
Activity (HASMC [8]): inactive
Activity [11]: Non-Toxic
Activity (RAW264.7 [12]): inactive
Activity (RAW264.7 [13]): Active
